Only some compounds are listed: those with a hit (about 2.7% of all), similar ones and a draw of the others.
PAFAH1B2 inh = blocks human PAF acetylhydrolase 1b catalytic subunit 2; recombinant PAFAH1B2, FP-rhodamine activity probe, fluorescence polarization; hit rate 1.2% among 340,000; P68402; inhibition, % at 3.39 µM;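 active = inhibition above the mean of all tested compounds plus 3 SD, cut at about 24% in these data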;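 also: 0% = enzyme with DMSO and 100% = wells lacking PAFAH1B2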
Target sequence (P68402 whole entry, looked up): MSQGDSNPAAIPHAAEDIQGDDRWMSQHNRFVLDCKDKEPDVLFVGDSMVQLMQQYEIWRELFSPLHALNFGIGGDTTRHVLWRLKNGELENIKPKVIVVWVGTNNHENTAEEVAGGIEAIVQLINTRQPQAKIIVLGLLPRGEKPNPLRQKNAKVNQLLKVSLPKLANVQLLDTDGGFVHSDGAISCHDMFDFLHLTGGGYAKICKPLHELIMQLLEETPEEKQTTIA
PAFAH2 inh = PAFAH2 (human) inhibition | Q99487 | hit rate 0.99% among 340,000 | inhibition, % at 3.39 µM | recombinant PAFAH2, FP-rhodamine activity probe, fluorescence polarization;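 active = inhibition above the mean over all tested compounds plus 3 SD, cut at about 30% in these data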;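 also: inhibitors block probe labeling of enzyme so polarization drops; 0% = enzyme with DMSO and 100% = wells lacking PAFAH2 protein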
pPAFAH FP inh = inhibitors of human plasma PAF acetylhydrolase (pPAFAH) | Q13093 | recombinant pPAFAH, FP-rhodamine probe fluorescence polarization | inhibition, % at 3.39 µM | hit rate 1.5% among 330,000;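 active = inhibition above the mean inhibition across the screen plus 3 SD, cut at about 25% in these data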;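 also: inhibitors block binding of the rhodamine activity-based probe so polarization drops; 0% = enzyme with DMSO and 100% = wells lacking pPAFAH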
ASAP1 inh = ASAP1 ArfGAP inhibition; inhibition, % at 16.5 µM; hit rate 0.19% among 360,000; Q9ULH1; ASAP1-stimulated ARF1 GTP hydrolysis, GDP FP detection; AID 624377; in the data active = inhibition above about 25%;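 also: 0% = vehicle with enzyme and substrate and 100% = no enzyme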
ARFGAP1 inh = inhibitors of rat ARFGAP1; Q62848; Arfgap1-stimulated ARF1 GTP hydrolysis, GDP FP detection; inhibition, % at 16.5 µM; hit rate 0.26% among 360,000; AID 651572;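 active = inhibition above a per-plate limit, mean inhibition of low control wells plus 3 SD, cut at about 25% in these data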;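 also: 0% = DMSO wells with enzyme and 100% = wells lacking Arfgap1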
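Material: truncated rat Arfgap1 GAP domain; Incubation: compound-enzyme preincubation 20 min, reaction 120 min, detection 60 min, 25 °C; Read-out: percent inhibition of Arfgap1-stimulated GTP hydrolysis; Technique: FP, GDP Alexa 633 tracer displaced from anti-GDP antibody, 620/688 nm; Controls: No-Arfgap1 wells (100%) versus DMSO full-reaction wells (0%); Replication: single well per compound.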
PAFAH1B3 inh = blocks human PAF acetylhydrolase 1B catalytic subunit 3; recombinant PAFAH1B3, FP-rhodamine probe, fluorescence polarization; inhibition, % at 3.39 µM; hit rate 0.28% among 340,000;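 active = inhibition above the screen-wide average of all tested compounds plus 3 SD, cut at about 25% in these data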;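 also: 0% = enzyme with DMSO only and 100% = wells lacking PAFAH1B3 protein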
Target sequence (Q15102 whole entry, looked up): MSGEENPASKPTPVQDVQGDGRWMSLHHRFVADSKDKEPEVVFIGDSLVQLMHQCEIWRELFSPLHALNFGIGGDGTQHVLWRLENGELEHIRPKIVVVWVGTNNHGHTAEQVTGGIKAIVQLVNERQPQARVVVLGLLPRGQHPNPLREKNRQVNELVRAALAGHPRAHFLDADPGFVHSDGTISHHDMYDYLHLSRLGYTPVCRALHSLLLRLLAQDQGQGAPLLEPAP
Starred values were filed as active, the others as inactive; . = no result shown; + = active, no number; ! = not active in a repeat.

SMILES	PAFAH1B2 inh	PAFAH2 inh	pPAFAH FP inh	ASAP1 inh	ARFGAP1 inh	PAFAH1B3 inh
CC1CCc2cc(F)ccc2N1S(=O)(=O)c1ccc(Cl)nc1 (stereo not given)	29*	-4	-4	3	22	7
O=C(CSCc1ccc(Cl)cc1Cl)Nc1ccc(O)cc1C(=O)O	28*	-2	0	-9	-2	-1
CC(C)CN(Cc1cc(=O)oc2cc3c(cc12)CCCC3)CC(C)C	2	1	-6	-18	-4	4
N#C/C(=N\Nc1cccc(Cl)c1)C(=O)c1ccccc1	2	22	26*	12	-23	-3
COC(=O)c1cc2c(c3c4cc(F)ccc4n(S(=O)(=O)c4ccc(OC)cc4)c13)C(=O)N(Cc1ccccc1OC)C2	.	.	.	2	4	.
COc1ccc(N2CCN(c3ncnc4scc(-c5ccc(C)cc5)c34)CC2)cc1	3	-6	4	-4	-7	7
O=c1cc2c(=O)oc3cc(O)c(O)oc3c2c(O)c1O	30*	62*	.	-4	7	79*
O=C(/C=C/c1ccc(-c2ccccc2)o1)c1ccccc1	-1	6	27*	-1	13	8
CCCn1c(N)c(N(CCOC)C(=O)COC(=O)COc2c(C)cc(C)cc2C)c(=O)[nH]c1=O	.	.	.	8	7	.
Cc1ccc(NC(=O)C2(c3ccc([N+](=O)[O-])cc3)CCCC2)cc1	25*	10	4	-6	2	8
O=C(NN1C(=O)/C(=C/c2cccnc2)SC1=S)C(c1ccccc1)c1ccccc1	27*	6	12	7	-6	4
O=C1NC(=O)C2(CCCc3ccc(N(CCO)CCO)cc32)N1 (stereo not given)	.	.	.	4	4	.
O=C(CSc1nc2ccccc2s1)NNC(=S)Nc1ccc(Br)cc1	24*	4	20	-9	2	7
O=C(CSCc1ccc(Br)cc1)N1CCCC1	29*	8	6	-3	-12	7
COc1ccc(/C=N/NC(=O)c2cccnc2)c2ccccc12	155*	+	3	8	-9	199*
O=c1[nH]c(=S)n(C2CCCCC2)c(O)c1C=NCCN1CCOCC1	29*	4	7	-5	-7	4
CC(C)(c1ccc(O)c([N+](=O)[O-])c1)c1ccc(O)c([N+](=O)[O-])c1	26*	1	.	-2	3	1
CN(C)c1ccc(NC(=O)c2ccc(COc3cccc(Cl)c3)o2)cc1	4	23	27*	0	9	5
Cc1nnc(SCC(=O)Nc2sc3c(c2C#N)CCCC3)[nH]c1=O	4	8	17	3	17	4
Cc1ccc(S(=O)(=O)N2CCOCC2)cc1NC(=O)COC(=O)c1cnc(Cl)c(Cl)c1	-1	7	.	2	4	3
Cc1ccc(NS(=O)(=O)c2ccc(CCC(=O)NCCO)cc2)cc1	1	4	25*	-8	-15	1
CC(C)c1ccc(OCCCN2CCC(C(O)(c3ccccc3)c3ccccc3)CC2)cc1	.	.	.	14	1	.
CC(=O)CCN1CCSCCS1(=O)=O	.	.	.	-11	-10	.
C/C(N)=C(/C#N)C(=O)COC(=O)CCSc1ccccc1	27*!	12	8	0	-8	2
Cc1ccc(S(=O)(=O)CCC(=O)NCCN2C(=O)S/C(=C/c3ccc(F)cc3)C2=O)cc1	33*	6	5	16	4	4
SMILES	PAFAH1B2 inh	PAFAH2 inh	pPAFAH FP inh	ASAP1 inh	ARFGAP1 inh	PAFAH1B3 inh
CC(=O)Nc1ccc(S(=O)(=O)N2CCC(C(=O)O)(c3ccccc3)CC2)cc1	6	2	1	5	0	4
COC1C(O)CCC2(CO2)C1C1(C)OC1CC=C(C)C (stereo not given)	.	.	.	-8	-1	.
CCc1c(C2CC2)ncn1Cc1cccc(-c2ccccc2)c1	.	.	.	11	8	.
COc1ccc(NS(=O)(=O)c2cccc(C(=O)NNC(=O)c3ccc(NC(C)=O)cc3)c2)cc1	-1	1	26*	8	3	3
O=C(COC(=O)Cc1ccc(Br)cc1)Nc1ccc(Cl)cn1	12	9	25*	-8	-2	5
c1ccc(Nc2c(-c3ccco3)nc3ccccn23)cc1	2	-4	1	-4	5	-1
